How the values were obtained:
Cannabinoid receptor 2 [1] = molecular target: T1, Cannabinoid receptor 2 (Homo sapiens, UniProt P34972); test: Displacement of [3H]CP-55,940 from human recombinant CB2R expressed in HEK-293 cells after 90 mins by liquid scintillation counting; parameters: species or system HEK293
HEK293 = test: Selectivity ratio of Ki for human recombinant CB1R expressed in HEK-293 cells to Ki for human recombinant CB2R expressed in HEK-293 cells; assay type: cell-based
Cannabinoid receptor 2 [2] = molecular target: T1, Cannabinoid receptor 2; test: Agonist activity at human recombinant CB2R expressed in U2OS cells assessed as beta-arrestin-GFP binding to receptor […] by fluorescent microscopy; assay type: cell-based
Cannabinoid receptor 2 [3] = molecular target: T1, Cannabinoid receptor 2; test: Agonist activity at human recombinant CB2R expressed in […] U2OS cells assessed as reduction in forskolin-mediated cAMP level after 30 mins by time-resolved fluorescence assay; assay type: functional, cell-based
Method in brief: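 hCB2R-expressing U2OS cells in HBSS stimulation buffer with 0.1% BSA, 0.5 mM IBMX and 5 mM HEPES, pH 7.4, at 3000 cells/well. Cells treated with forskolin (10 μM final) and various ligand concentrations for 30 min at room temperature. cAMP measured by LANCE TR-FRET (Eu-cAMP tracer plus ULight antibody, 1 h in the dark, 615/665 nm) against a cAMP standard curve. Three experiments in triplicate.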

Cannabinoid receptor 1 = Cannabinoid receptor 1 (Homo sapiens, UniProt P21554); test: Displacement of [3H]CP-55,940 from human recombinant CB1R expressed in HEK-293 cells after 90 mins by liquid scintillation counting; parameters: species or system HEK293
Cannabinoid receptor 2 [4] = molecular target: T1, Cannabinoid receptor 2; test: Antagonist activity at human recombinant CB2R expressed in U2OS cells assessed as inhibition of WIN-55212-induced beta-arrestin-GFP binding to receptor preincubated for 15 mins by fluorescent microscopy; assay type: cell-based
Method in brief: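 Same βarr2-GFP redistribution set-up in hCB2R U2OS cells on coverslips. […] Fixed in 4% paraformaldehyde, imaged by fluorescence microscopy. […] Three experiments in duplicate.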

Cannabinoid receptor 2 [5] = molecular target: T1, Cannabinoid receptor 2; test: Antagonist activity at human recombinant CB2R expressed in WIN-55212-stimulated U2OS cells assessed as increase in forskolin-mediated cAMP level after 30 mins by time-resolved fluorescence assay; assay type: functional, cell-based

T1 sequence (P34972 whole entry): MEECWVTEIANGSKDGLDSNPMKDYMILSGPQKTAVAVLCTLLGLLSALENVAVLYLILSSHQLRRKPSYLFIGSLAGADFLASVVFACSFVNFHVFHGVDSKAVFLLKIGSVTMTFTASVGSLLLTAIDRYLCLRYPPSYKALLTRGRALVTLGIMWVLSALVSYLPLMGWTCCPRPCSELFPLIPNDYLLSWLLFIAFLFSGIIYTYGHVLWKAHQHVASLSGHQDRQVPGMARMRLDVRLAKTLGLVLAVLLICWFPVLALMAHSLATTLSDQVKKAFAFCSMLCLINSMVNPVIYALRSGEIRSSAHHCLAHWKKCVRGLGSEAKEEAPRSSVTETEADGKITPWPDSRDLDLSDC
Chain of Cannabinoid receptor 1 (P21554 whole entry): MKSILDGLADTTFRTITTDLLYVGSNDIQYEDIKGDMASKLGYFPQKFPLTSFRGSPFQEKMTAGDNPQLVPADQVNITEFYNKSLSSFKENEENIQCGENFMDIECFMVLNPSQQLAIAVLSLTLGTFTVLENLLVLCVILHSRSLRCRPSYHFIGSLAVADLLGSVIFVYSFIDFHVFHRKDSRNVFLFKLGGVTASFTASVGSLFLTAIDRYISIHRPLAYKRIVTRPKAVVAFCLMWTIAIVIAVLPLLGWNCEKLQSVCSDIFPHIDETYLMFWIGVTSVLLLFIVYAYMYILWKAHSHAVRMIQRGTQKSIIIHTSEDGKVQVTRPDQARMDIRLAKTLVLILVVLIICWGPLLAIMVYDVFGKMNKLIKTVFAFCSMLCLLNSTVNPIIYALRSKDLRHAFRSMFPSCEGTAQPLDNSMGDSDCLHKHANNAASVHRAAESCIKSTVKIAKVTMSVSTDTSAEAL

Compound | Ratio Ki (HEK293) | Ki (Cannabinoid receptor 1) [µM] | Ki (Cannabinoid receptor 2 [1]) [µM] | also measured
CC1CCC(NC(=O)c2cc3cccnc3n(Cc3ccc(F)cc3)c2=O)CC1 (stereo not drawn) | 222 | – | – | IC50 (Cannabinoid receptor 2 [1]): 0.00137 µM; EC50 (Cannabinoid receptor 2 [2]): 0.0296 µM; EC50 (Cannabinoid receptor 2 [3]): 0.0296 µM
C[C@H]1CC[C@@H](NC(=O)c2cc3cc(-c4ccco4)cnc3n(Cc3ccc(F)cc3)c2=O)CC1 | 15000 | 4.06 | 0.00027 | –
CCOC(=O)CCn1c(=O)c(C(=O)NC2CCC(C)CC2)cc2cccnc21 (stereo not drawn) | – | > 10 | 0.176 | –
COc1ccc(-c2cnc3c(c2)cc(C(=O)NC2CCC(C)CC2)c(=O)n3CCN2CCOCC2)cc1 (stereo not drawn) | – | > 10 | 0.00147 | IC50 (Cannabinoid receptor 2 [4]): 0.054 µM; IC50 (Cannabinoid receptor 2 [5]; u2os): ND(Insoluble)
CC1CCC(NC(=O)c2cc3cc(-c4cccs4)cnc3n(CCN3CCOCC3)c2=O)CC1 (stereo not drawn) | 192 | 0.0327 | 0.00017 | –
CC1CCC(NC(=O)c2cc3cccnc3n(CCCC(=O)O)c2=O)CC1 (stereo not drawn) | – | > 10 | 2.47 | –
CC1CCC(NC(=O)c2cc3cc(-c4ccc(F)cc4)cnc3n(CCN3CCOCC3)c2=O)CC1 (stereo not drawn) | 98 | 0.0667 | 0.00068 | –
C[C@H]1CC[C@H](NC(=O)c2cc3cc(-c4cccs4)cnc3n(Cc3ccc(F)cc3)c2=O)CC1 | 6.5 | 0.43 | 0.0656 | –
COC(=O)CCCCn1c(=O)c(C(=O)NC2CCC(C)CC2)cc2cccnc21 (stereo not drawn) | – | > 10 | 0.0271 | –
CC1CCC(NC(=O)c2cc3cc(-c4cccs4)cnc3n(Cc3ccc(F)cc3)c2=O)CC1 (stereo not drawn) | 1770 | 3.28 | 0.00185 | –
CCCC(C)(C)c1ccc2c(c1)OC(C)(C)[C@@H]1CC=C(C)C[C@@H]21 | 226 | – | – | –
CC1CCC(NC(=O)c2cc3cccnc3n(CCCCF)c2=O)CC1 (stereo not drawn) | 743 | 1.01 | 0.00136 | IC50 (Cannabinoid receptor 2 [1]): 0.00535 µM; EC50 (Cannabinoid receptor 2 [2]): 0.0218 µM; EC50 (Cannabinoid receptor 2 [3]): 0.0206 µM
C[C@H]1CC[C@H](NC(=O)c2cc3cc(-c4ccco4)cnc3n(Cc3ccc(F)cc3)c2=O)CC1 | > 106 | > 10 | 0.0942 | –
CCOC(=O)CCCn1c(=O)c(C(=O)NC2CCC(C)CC2)cc2cccnc21 (stereo not drawn) | – | > 10 | 0.0626 | –
CC1CCC(NC(=O)c2cc3cccnc3n(CCCO)c2=O)CC1 (stereo not drawn) | – | > 10 | 0.129 | –
CC1CCC(NC(=O)c2cc3cc(Br)cnc3n(Cc3ccc(F)cc3)c2=O)CC1 (stereo not drawn) | 534 | 0.0961 | 0.00018 | IC50 (Cannabinoid receptor 2 [1]): 0.00072 µM; IC50 (Cannabinoid receptor 2 [4]): 0.0316 µM; IC50 (Cannabinoid receptor 2 [5]; u2os): ND(Insoluble)
CC1CCC(NC(=O)c2cc3cccnc3n(CCCCC(=O)O)c2=O)CC1 (stereo not drawn) | – | > 10 | 1.34 | –
CC1CCC(NC(=O)c2cc3cccnc3n(CCCCCCO)c2=O)CC1 (stereo not drawn) | – | > 10 | 0.018 | –

Compound | Ratio Ki (HEK293) | Ki (Cannabinoid receptor 1) [µM] | Ki (Cannabinoid receptor 2 [1]) [µM] | also measured
CC1CCC(NC(=O)c2cc3cc(-c4ccco4)cnc3n(CCN3CCOCC3)c2=O)CC1 (stereo not drawn) | 151 | 0.0529 | 0.00035 | –
CC1CCC(NC(=O)c2cc3cccnc3n(CCC(=O)O)c2=O)CC1 (stereo not drawn) | – | > 10 | 1.39 | –
C[C@H]1CC[C@@H](NC(=O)c2cc3cc(-c4cccs4)cnc3n(Cc3ccc(F)cc3)c2=O)CC1 | 491 | 0.472 | 0.00096 | –
C[C@H]1CC[C@H](NC(=O)c2cc3cc(Br)cnc3n(Cc3ccc(F)cc3)c2=O)CC1 | 148 | 0.166 | 0.00112 | –
C[C@H]1CC[C@@H](NC(=O)c2cc3cc(Br)cnc3n(Cc3ccc(F)cc3)c2=O)CC1 | 1010 | 0.121 | 0.00012 | –
COc1ccc(-c2cnc3c(c2)cc(C(=O)NC2CCC(C)CC2)c(=O)n3Cc2ccc(F)cc2)cc1 (stereo not drawn) | 851 | 3.26 | 0.00383 | –
CC1CCC(NC(=O)c2cc3cccnc3n(CCCCCCF)c2=O)CC1 (stereo not drawn) | 24.4 | 0.0357 | 0.00146 | –
CC1CCC(NC(=O)c2cc3cc(-c4ccc(F)cc4)cnc3n(Cc3ccc(F)cc3)c2=O)CC1 (stereo not drawn) | – | > 10 | 0.00217 | –
CC1CCC(NC(=O)c2cc3cccnc3n(CCN3CCOCC3)c2=O)CC1 (stereo not drawn) | 526 | – | – | EC50 (Cannabinoid receptor 2 [2]): 0.0176 µM; EC50 (Cannabinoid receptor 2 [3]): 0.028 µM
CC1CCC(NC(=O)c2cc3cccnc3n(CCCCO)c2=O)CC1 (stereo not drawn) | – | > 10 | 0.0533 | IC50 (Cannabinoid receptor 2 [1]): 0.21 µM; EC50 (Cannabinoid receptor 2 [2]): 0.0237 µM
CC1CCC(NC(=O)c2cc3cccnc3n(CCO)c2=O)CC1 (stereo not drawn) | – | > 10 | 2.1 | –
CC1CCC(NC(=O)c2cc3cccnc3n(CCCCCO)c2=O)CC1 (stereo not drawn) | – | > 10 | 0.0036 | –
CC1CCC(NC(=O)c2cc3cc(Br)cnc3n(CCN3CCOCC3)c2=O)CC1 (stereo not drawn) | 595 | 0.75 | 0.00126 | IC50 (Cannabinoid receptor 2 [4]): 0.0321 µM; IC50 (Cannabinoid receptor 2 [5]; read-out: IC50): 0.0596 µM
CC1CCC(NC(=O)c2cc3cc(-c4ccco4)cnc3n(Cc3ccc(F)cc3)c2=O)CC1 (stereo not drawn) | 5140 | 3.44 | 0.00067 | –
CCCCn1c(=O)c(C(=O)NC2CCC(C)CC2)cc2cccnc21 (stereo not drawn) | 593 | 2.31 | 0.0039 | –
CC1CCC(NC(=O)c2cc3cccnc3n(CCCCCF)c2=O)CC1 (stereo not drawn) | 40.3 | 0.0226 | 0.00056 | –
CCCCCn1c(=O)c(C(=O)NC2CCC(C)CC2)cc2cccnc21 (stereo not drawn) | 322 | 0.908 | 0.00282 | –
